# Data as given in ChEMBL document CHEMBL1126006, “Synthesis, specificity, and antifungal activity of inhibitors of the Candida albicans delta 24-sterol methyltransferase” (J Med Chem, 1992).
# Legend:
# [1] = tested on: Candida albicans; assay: Compound was tested for the inhibition of delta24-sterol Methyl transferase
# In short: (§1)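 Microsomes from C. albicans ATCC 28367, 0.20 mg microsomal protein per assay; desmosterol as sterol substrate, SAM 25 μM; standard assay pH 7.5. Reversible inhibition patterns and constants fitted by Cleland COMP/NONCOMP, or otherwise by a parabolic competitive inhibition equation, which gives the alpha cooperativity factor for binding of two inhibitor molecules.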
# [2] = tested on: Candida albicans; assay: Inhibition type against delta 24-sterol Methyl transferase; in short: as §1
# [3] = tested on: Candida albicans; assay: In vitro Minimum inhibitory concentration was determined by microbroth dilution assay on Candida albicans; format: functional
# In short: (§2)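 Microbroth dilution, 4×10^3 cells/mL (C. albicans B311; C. tropicalis and T. glabrata clinical isolates, pre-grown 18 h at 35 °C and washed) in YNB with asparagine and glucose, pH 5.5; 0.10–100 μg/mL drug, 1% DMSO final; 24 h at 35 °C, quadruplicate wells. MIC read visually as first concentration with marked growth reduction; geometric mean reported.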
# [4] = tested on: Candida albicans; assay: In vitro Minimum lethal concentration was determined by microbroth dilution assay on Candida albicans; format: functional
# In short: (§3)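 C. albicans strain B311; C. tropicalis and T. glabrata were clinical isolates. Yeasts were pregrown 18 h at 35 °C, 125 rpm, in the test medium, saline-washed three times and counted by hemocytometer. Assay medium was YNB with 0.15% asparagine and 2% glucose, pH 5.5. Final drug 0.10 to 100 μg/mL, 1% DMSO, 4×10^3 cells/mL, quadruplicate wells, 35 °C for 24 h. MLC = first concentration whose subculture (Sabouraud agar, 48 h, 35 °C) gave ≤50 CFU/mL; geometric mean reported.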
# [5] = tested on: Candida tropicalis; assay: In vitro Minimum inhibitory concentration was determined by microbroth dilution assay on Candida tropicalis; format: functional; in short: as §2
# [6] = tested on: Candida tropicalis; assay: In vitro Minimum lethal concentration was determined by microbroth dilution assay on Candida tropicalis; format: functional; in short: as §3
# [7] = tested on: Nakaseomyces glabratus; assay: In vitro Minimum lethal concentration was determined by microbroth dilution assay on Torulopsis glabrata; format: functional; in short: as §3
# [8] = tested on: Nakaseomyces glabratus; assay: In vitro Minimum inhibitory concentration was determined by microbroth dilution assay on Torulopsis glabrata; format: functional; in short: as §2
# [9] = tested on: Candida albicans; assay: Alpha factor which describes the cooperativity of binding of 2 identical inhibitor molecules.; in short: as §1
# [10] = tested on: Candida albicans; assay: Compound was tested for the inhibition of Delta 24-sterol-C-methyl-transferase; in short: as §1
# [11] = tested on: Candida albicans
Kis [1] [nM],SMILES,Inhibition type [2],MIC [3] [µg/mL],MLC [4] [µg/mL],MIC [5] [µg/mL],MLC [6] [µg/mL],MLC [7],MIC [8] [µg/mL],Alpha c [9],Kis [10] [nM],Kii [11] [nM]
20000,CC(C)[S+]([O-])CC[C@@H](C)C1CCC2C3CC=C4C[C@@H](O)CC[C@]4(C)C3CC[C@@]21C (some centres not stated),Competitive,–,–,–,–,–,–,–,–,–
6,C[C@H](CCC(N)=[N+](C)C)C1CC[C@@]2(C)C3=C(CC[C@]12C)[C@@]1(C)CC[C@H](O)C(C)(C)C1CC3 (some centres not stated),Parabolic competitive,–,–,–,–,–,–,–,–,–
21,CC(C)[S+](C)CC[C@@H](C)C1CC[C@@]2(C)C3=C(CC[C@]12C)[C@@]1(C)CC[C@H](O)C(C)(C)C1CC3 (some centres not stated),Parabolic competitive,–,–,–,–,–,–,0.02,–,–
–,CC(C)SCC[C@@H](C)C1CCC2C3CC=C4C[C@@H](O)CC[C@]4(C)C3CC[C@@]21C (some centres not stated),Competitive,50,>100,> 100,>100,>100 µg/mL,> 100,–,1500,–
–,C[C@@H]1[C@H](O)[C@@H](C)/C=C/C=C/C=C/C=C/C=C/C=C/C=C/[C@H](O[C@@H]2O[C@H](C)[C@@H](O)[C@H](N)[C@@H]2O)C[C@@H]2O[C@](O)(C[C@@H](O)C[C@@H](O)[C@H](O)CC[C@@H](O)C[C@@H](O)CC(=O)O[C@H]1C)C[C@H](O)[C@H]2C(=O)O [AMPHOTERICIN B],–,0.2,0.8,0.2,0.4,0.4 µg/mL,0.1,–,–,–
–,CC(=O)N1CCN(c2ccc(OCC3COC(Cn4ccnc4)(c4ccc(Cl)cc4Cl)O3)cc2)CC1 (configuration not stated) [KETOCONAZOLE],–,0.1,12.5,1.6,6.3,12.5 pug ml-1,3.1,–,–,–
–,C[C@H](CCC(=N)N)C1CC[C@@]2(C)C3=C(CC[C@]12C)[C@@]1(C)CC[C@H](O)C(C)(C)C1CC3.O=S(=O)(O)C(F)(F)F (some centres not stated),Parabolic competitive,0.2,12.5,0.4,12.5,50 µg/mL,3.1,0.06,11,–
–,CC(C)[S+](C)CC[C@@H](C)C1CCC2C3CC=C4C[C@@H](O)CC[C@]4(C)C3CC[C@@]21C.[I-] (some centres not stated),Parabolic competitive,0.2,50,0.2,6.3,50 µg/mL,1.6,0.05,16,–
72000,CC(C)SCC[C@@H](C)C1CC[C@@]2(C)C3=C(CC[C@]12C)[C@@]1(C)CC[C@H](O)C(C)(C)C1CC3 (some centres not stated),Competitive,–,–,–,–,–,–,–,–,–

SMILES,Kis [1] [nM],Inhibition type [2],MIC [3] [µg/mL],MLC [4] [µg/mL],MIC [5] [µg/mL],MLC [6] [µg/mL],MLC [7],MIC [8] [µg/mL],Alpha c [9],Kis [10] [nM],Kii [11] [nM]
C[C@H](CCc1nccn1C)C1CC[C@@]2(C)C3=C(CC[C@]12C)[C@@]1(C)CC[C@H](O)C(C)(C)C1CC3 (some centres not stated),5,Parabolic competitive,0.4,>100,12.5,100,>100 µg/mL,> 100,–,–,–
CC[S+](CC[C@@H](C)C1CCC2C3CC=C4C[C@@H](O)CC[C@]4(C)C3CC[C@@]21C)C(C)C.[I-] (some centres not stated),500,Parabolic competitive,100,>100,100,>100,>100 µg/mL,> 100,–,–,–
C[C@H](CCc1ncc[nH]1)C1CC[C@@]2(C)C3=C(CC[C@]12C)[C@@]1(C)CC[C@H](O)C(C)(C)C1CC3 (some centres not stated),11,Noncompetitive,1.6,>100,> 100,>100,>100 µg/mL,> 100,–,–,25
